High-throughput results deposited in PubChem BioAssay by Sanford-Burnham Center for Chemical Genomics.
CCR6 antagonist – blocks CCL20-driven beta-arrestin recruitment at human CCR6; hit rate 0.49% among 340,000; P51684; AID 493098; inhibition, % at 20 µM; CHO-K1 CCR6 PathHunter beta-arrestin, luminescence, CCL20-stimulated;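 active = compounds whose inhibition of the agonist-driven luminescence signal at 20 µM reaches about 50%, limit read from the data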;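 note: cells stimulated with CCL20 at 14 nM final; plate controls were DMSO with CCL20 for no effect and DMSO without agonist for full effect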
Target sequence (P51684 whole entry, looked up): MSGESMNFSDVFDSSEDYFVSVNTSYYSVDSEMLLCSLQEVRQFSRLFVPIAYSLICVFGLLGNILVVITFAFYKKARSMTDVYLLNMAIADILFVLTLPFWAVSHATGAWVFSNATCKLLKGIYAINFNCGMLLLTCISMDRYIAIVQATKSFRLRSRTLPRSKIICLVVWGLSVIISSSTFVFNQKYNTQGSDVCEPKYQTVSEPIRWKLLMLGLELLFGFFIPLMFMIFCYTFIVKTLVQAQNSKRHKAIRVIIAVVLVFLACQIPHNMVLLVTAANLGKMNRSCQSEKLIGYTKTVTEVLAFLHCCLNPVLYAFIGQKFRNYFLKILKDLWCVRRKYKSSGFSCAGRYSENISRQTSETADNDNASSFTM
APJ antag – APJ receptor antagonism | P35414 | CHO-K1 APJ beta-arrestin complementation, luminescence | inhibition, % at 20 µM | hit rate 0.32% among 330,000;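 active = inhibition above about 40% at 20 µM, limit read from the data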;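 note: cells challenged with 10 nM apelin-13 agonist together with compound; plate controls were apelin-13 plus DMSO wells for no effect and DMSO wells lacking apelin-13 for full effect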
EBI2 antag – blocks human EBI2 receptor beta-arrestin signaling. AID 651636. P32249. inhibition, % at 5 µM. EBI2 beta-arrestin recruitment, luminescence, 7a,25-OHC stimulated. hit rate 0.81% among 360,000; in the data active = inhibition above about 38%;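 note: enzyme fragment complementation signal reports receptor beta-arrestin coupling in cells; 0% = agonist plus DMSO wells and 100% = wells without agonist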
APJ ag – agonists of human APJ apelin receptor. CHO-K1 APJ PathHunter beta-arrestin, luminescence; 0% DMSO wells, 100% apelin. activation, % at 20 µM. hit rate 0.11% among 330,000. AID 2520;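 active = activation more than six SD over the plate average, tested at 20 µM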;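 note: 0% = DMSO alone and 100% = apelin-13 at 10 nM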
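Material: engineered CHO-K1 APJ arrestin reporter cells; amount: 1000 CHO-K1 reporter cells seeded per well; incubation: compound stimulation 90 min at 25 °C, detection 60 min; signal: luminescent beta-gal fragment complementation, chemiluminescent substrate; read-out basis: APJ agonist activity; controls: DMSO-only wells as negative, 10 nM Apelin-13 as positive control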
CXCR6 inh – CXCR6 (human) receptor inhibition | AID 602244 | inhibition, % at 20 µM | hit rate 0.36% among 360,000 | CHO-K1 PathHunter CXCR6 beta-arrestin, luminescence | O00574; in the data active = inhibition above about 34%, passing the limit was not always enough;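 note: antagonist mode with CXCL16 agonist at 10 nM final; 0% = 10 nM CXCL16 with DMSO and 100% = unstimulated wells without agonist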
Target sequence (O00574 whole entry, looked up): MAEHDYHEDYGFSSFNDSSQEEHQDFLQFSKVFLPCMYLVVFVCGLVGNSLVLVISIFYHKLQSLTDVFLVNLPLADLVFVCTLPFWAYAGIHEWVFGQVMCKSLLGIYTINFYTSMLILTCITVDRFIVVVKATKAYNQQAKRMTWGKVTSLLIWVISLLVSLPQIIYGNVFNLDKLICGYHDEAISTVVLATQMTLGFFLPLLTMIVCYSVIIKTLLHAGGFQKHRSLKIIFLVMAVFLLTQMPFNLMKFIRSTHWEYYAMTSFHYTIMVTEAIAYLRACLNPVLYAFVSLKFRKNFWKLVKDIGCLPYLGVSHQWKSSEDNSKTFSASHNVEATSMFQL
EBI2 antag conf – EBI2 (human) antagonism, single concentration confirmation; hit rate 29% among 2,400; EBI2 beta-arrestin luminescence, 7a,25-OHC antagonism; shares compounds with EBI2 antag; inhibition, % at 5 µM;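 active = inhibition of at least 50%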
EBI2 agonist – counter-screen for EBI2 antagonists: EBI2 agonist activity; 2,400 tested, under 10 active; activation, % at 5 µM; shares compounds with EBI2 antag; AID 652000; EBI2-expressing cells, agonist mode, luminescence, 60 min; 0% vehicle, 100% 7α,25-dihydroxycholesterol control;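 active = activation of at least 50%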
bGal counter – counter-screen for EBI2 antagonists: E. coli beta-galactosidase inhibition | shares compounds with EBI2 antag | purified beta-galactosidase, luminescent Galacton Star, 15 min | inhibition, % at 5 µM | hit rate 1% among 2,400;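 active = replicate-average signal at least 3 plate SD below neutral wells, shown as high inhibition, flagging enzyme-inhibiting false positives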;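 note: 0% = DMSO wells with enzyme and 100% = wells lacking enzyme; higher means stronger loss of beta-gal luminescence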
* = called active by the depositor; . = not tested or not shown. In the library only some 1.5% were active in any assay of this set; here they are far more common.

SMILES | CCR6 antagonist | APJ antag | EBI2 antag | APJ ag | CXCR6 inh | EBI2 antag conf | EBI2 agonist | bGal counter
Cc1cc(C(=O)O/N=C(\N)c2ccncc2)ccc1[N+](=O)[O-] | 4 | -39 | -19 | 16 | -15 | . | . | .
CCOC(=O)c1c(C)[nH]c(NC(=O)N2CCOCC2)c1C | -22 | 7 | -5 | 0 | 9 | . | . | .
COc1ccc(OCC(=O)N2CCN(S(=O)(=O)c3ccc(Cl)cc3)CC2)cc1 | 14 | 9 | 71* | -7 | 1 | 58* | 0 | 5
COc1ccc(NC(=O)CCN2CCN(S(=O)(=O)c3cc(Cl)ccc3Cl)CC2)cc1 | 0 | -1 | 48* | -1 | 2 | 26 | -1 | -6
CC1CCN(C(=O)C(C)OC(=O)CSc2ccc([N+](=O)[O-])cc2)CC1 (configuration not stated) | -2 | -63 | -5 | -4 | -3 | . | . | .
CCOC(=O)CCS(=O)(=O)c1nc(-c2ccccc2)cc(C(F)(F)F)n1 | 34 | 36 | 27 | 1 | 29 | . | . | .
O=C(CN1CCN(S(=O)(=O)c2ccccc2)CC1)Nc1ccc(Cl)c(Cl)c1 | 22 | 2 | 61* | 1 | -17 | 45 | 1 | -2
Cc1ccc(C(=O)N2CCN(c3ccc4c(c3)C3CC4CCN3C(=O)OCc3ccccc3)CC2)cc1 (configuration not stated) | . | . | 33 | . | 14 | . | . | .
COc1ccc(OCCN2CCN(S(=O)(=O)c3ccccc3C(F)(F)F)CC2)cc1 | 14 | -1 | 60* | -1 | -11 | 50* | 1 | -4
O=C(c1ccc(-c2ccccc2)cc1)N1CCN(c2ccccc2)CC1 | 14 | 10 | 18 | -4 | 0 | . | . | .
CCOC(=O)COc1ccc(C(=O)Nc2cccc(Cl)c2C)cc1 | 1 | 1 | 12 | -1 | 5 | . | . | .
CC(C)C[C@@H](CN1CCCC1CN1C(=S)NC[C@@H]1Cc1ccccc1)N1C[C@H](Cc2ccccc2)N(CCc2ccccc2)C1=S (some centres not stated) | . | . | 12 | . | -6 | . | . | .
O=C(COc1ccccc1)N1CCN(c2nnc(-c3ccccc3)c3ccccc23)CC1 | -4 | -15 | 71* | -3 | -2 | 47 | 0 | -12
CCOC(=O)[C@]12CCC=C1N(Cc1ccc(Cl)cc1Cl)C(=O)[C@H](CC(=O)NCc1ccc(C)o1)C2 | . | . | -1 | . | 9 | . | . | .
CCC1CSC(Nc2ccc(C(=O)/C=C/c3ccc(Br)cc3)cc2)=N1 (configuration not stated) | 15 | 9 | 61* | -5 | 3 | 55* | 1 | 1
CCCC1NC(=O)c2cc3ccccc3cc2-n2c1nc1cc(Cl)ccc1c2=O (configuration not stated) | . | . | 53* | . | 5 | 51* | 0 | 6
Oc1cccc(/C=C/c2ccc3cccc(O)c3n2)c1 | 31 | -10 | -6 | 0 | 30 | . | . | .
C=CCN(CC=C)Cc1cc(=O)oc2ccc3ccccc3c12 | . | . | 6 | . | 8 | . | . | .
CC(OC(=O)CCCC(=O)Nc1ccccc1)C(=O)c1ccccc1 (configuration not stated) | 3 | 14 | -3 | -1 | 8 | . | . | .
COc1cc(-c2ccc3c(=O)c4ccccc4sc3c2)cc(OC)c1OC | -8 | 1 | 44* | -2 | -6 | 27 | -1 | -10
N#Cc1cnc(Oc2ccc(Cl)cc2)nc1N | 1 | -18 | 47* | -1 | 1 | 0 | -1 | -14
COc1cc(/C=N/NS(=O)(=O)c2ccc(C)c([N+](=O)[O-])c2)ccc1O | 6 | 24 | -1 | 1 | 10 | . | . | .
COC(CNC(=O)C1CCC(CNS(=O)(=O)c2c(C)cc(C)cc2C)CC1)OC (configuration not stated) | 0 | 12 | -14 | 0 | -7 | . | . | .
O=C(/C=C/c1ccc(F)cc1)NNC(=O)CCN1CCN(Cc2ccccc2)CC1 | -1 | 23 | 42* | -3 | 3 | 5 | 0 | 5
CCOC(=O)C1CCN(C(=O)CSc2ccc(Cl)cc2)CC1 | -13 | 11 | 77* | -3 | 7 | 47 | 3 | 7
SMILES | CCR6 antagonist | APJ antag | EBI2 antag | APJ ag | CXCR6 inh | EBI2 antag conf | EBI2 agonist | bGal counter
O=C(c1cc2cc(Br)ccc2o1)N1CCN(c2ccccc2)CC1 | 8 | 10 | 53* | -3 | -7 | 37 | 1 | 8
COc1ccc(C(=O)COC(=O)c2cccnc2Cl)c(OC)c1 | 12 | 4 | 10 | -5 | -10 | . | . | .
CCC(C)CN1C(=O)CSCC1(C)C(=O)NC(C)C (configuration not stated) | . | . | -8 | . | . | . | . | .
O=C(NCc1ccc2c(c1)OCO2)c1cc([N+](=O)[O-])ccc1N1CCCCC1 | 16 | 14 | 83* | -4 | 4 | 62* | -2 | -14
CCOc1ccc(NC(=S)N2CCC(C(O)(c3ccccc3)c3ccccc3)CC2)cc1 | 9 | -14 | 44* | 2 | 2 | 2 | -1 | -8
CCn1c(SCC(=O)NNC(=O)c2ccc(OC)cc2)nnc1-c1ccco1 | 3 | -35 | 70* | -1 | 2 | 50 | 2 | 5
Oc1c(Cl)cc(Cl)cc1CNc1ccc(Br)cn1 | -4 | 2 | 0 | 10 | 5 | . | . | .
Cc1c(NC(=O)CN2CCN(c3ccc(F)cc3)CC2)c(=O)n(-c2ccccc2)n1C | 7 | 19 | 7 | -6 | -5 | . | . | .
COc1cc2nc(CN3CCN(S(=O)(=O)c4ccc(Br)cc4)CC3)[nH]c(=O)c2cc1OC | 11 | 3 | 55* | 1 | -3 | 35 | 2 | 6
Cc1ccc(C(=O)CNc2ccc(Cl)cc2)cc1 | 71* | 102* | 57* | -6 | 53* | 76* | -3 | 2
Cc1ccc(N2CC(C(=O)Nc3ccc(S(=O)(=O)N4CCCC4)cc3)CC2=O)cc1 (configuration not stated) | 9 | 11 | 55* | 4 | -3 | 30 | 0 | 0
CCCc1nc(SCC(=O)c2ccc(F)cc2)c2ccccc2n1 | 12 | 16 | 8 | -3 | 8 | . | . | .
O=C(NCc1ccc(Cl)cc1)C1CCN(C(=O)c2ccco2)CC1 | 22 | 17 | -3 | -2 | 8 | . | . | .
COC(=O)/C=C1\SC(=Nc2ccccc2)NC1=O | 11 | 15 | 52* | -2 | 8 | 59* | -1 | -12
CC(C)c1ccc(Nc2ncc3c(n2)CCN(C(=O)Nc2ccc(F)c(Cl)c2)C3)cc1 | . | . | 52* | . | -12 | 20 | 1 | 3
COc1ccc(-n2ncc(C(C)NS(=O)(=O)c3cc(F)ccc3C)c2C)cc1 (configuration not stated) | -1 | 1 | 13 | 7 | -5 | . | . | .
